Results from ChEMBL document CHEMBL3352373, “Design and synthesis of 21-alkynylaryl pregnenolone derivatives and evaluation of their anticancer activity” (Bioorg Med Chem, 2014).
Calls of active or inactive are those of the source. The rule behind the calls is not given here.

Experiments:
[1] = system: LNCaP; test: Cytotoxic activity against human LNCAP cells after 48 hrs by MTT assay; type: functional, cell-based
How it was run: (§1)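 MTT assay; log-phase cells seeded at 10^4 cells/well in DMEM, allowed to attach for 24 h at 37 °C, 5% CO2. Compounds dissolved in DMSO/water (1:1) and tested at 0.1–100 µM (1:2 serial dilutions), four replicates per condition. MTT at 0.5 mg/ml final added 4 h before end; dissolved in 0.1 N HCl/isopropanol, A545 read. Untreated cells as 100% growth, blank subtracted; IC50 as mean ± SD of 3–4 independent experiments.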

[2] = system: A-431; test: Cytotoxic activity against human A431 cells after 24 hrs by MTT assay; type: functional, cell-based; details: A-431, 24 h; how it was run: as §1
[3] = system: MCF7; test: Cytotoxic activity against human MCF7 cells after 24 hrs by MTT assay; type: functional, cell-based; details: MCF7, 24 h; how it was run: as §1
[4] = system: A549; test: Cytotoxic activity against human A549 cells after 24 hrs by MTT assay; type: functional, cell-based; details: A549, 24 h; how it was run: as §1
[5] = system: LNCaP; test: Cytotoxic activity against human LNCAP cells after 24 hrs by MTT assay; type: functional, cell-based; how it was run: as §1
[6] = system: HeLa; test: Cytotoxic activity against human HeLa cells after 48 hrs by MTT assay; type: functional, cell-based; how it was run: as §1
[7] = system: HepG2; test: Cytotoxic activity against human HepG2 cells after 48 hrs by MTT assay; type: functional, cell-based; details: HepG2, 48 h; how it was run: as §1
[8] = system: HT-29; test: Cytotoxic activity against human HT-29 cells after 48 hrs by MTT assay; type: functional, cell-based; details: HT-29, 48 h; how it was run: as §1
[9] = system: HepG2; test: Cytotoxic activity against human HepG2 cells after 24 hrs by MTT assay; type: functional, cell-based; details: HepG2, 24 h; how it was run: as §1
[10] = system: MCF7; test: Cytotoxic activity against human MCF7 cells after 48 hrs by MTT assay; type: functional, cell-based; details: MCF7, 48 h; how it was run: as §1
[11] = system: HT-29; test: Cytotoxic activity against human HT-29 cells after 24 hrs by MTT assay; type: functional, cell-based; details: HT-29, 24 h; how it was run: as §1
[12] = system: A549; test: Cytotoxic activity against human A549 cells after 48 hrs by MTT assay; type: functional, cell-based; details: A549, 48 h; how it was run: as §1
[13] = system: HeLa; test: Cytotoxic activity against human HeLa cells after 24 hrs by MTT assay; type: functional, cell-based; how it was run: as §1
[14] = system: A-431; test: Cytotoxic activity against human A431 cells after 48 hrs by MTT assay; type: functional, cell-based; details: A-431, 48 h; how it was run: as §1
[15] = system: A-431; test: Cytotoxic activity against human A431 cells assessed as cell viability at 5 uM after 24 hrs by trypan blue exclusion method; type: functional; details: A-431, 24 h, read-out: Activity
How it was run: (§2)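 Trypan blue exclusion after 24 h compound exposure. Medium collected, attached cells trypsinized and pooled with it, then centrifuged at 1200 rpm for 5 min. Pellet resuspended in PBS with 0.2% trypan blue. 200–300 cells counted per experiment in three separate experiments. Viability is the percentage of viable cells over total cells, taken as the mean.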

[16] = system: LNCaP; test: Cytotoxic activity against human LNCAP cells assessed as cell viability at 10 uM after 24 hrs by trypan blue exclusion method; type: functional; details: read-out: Activity; how it was run: as §2
[17] = Inhibition of PI3K/Akt signalling pathway in human A431 cells at cytotoxic IC50 after 24 hrs by immunoblot; type: cell-based; details: A-431
How it was run: (§3)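 Cells dosed at their cytotoxic IC50 and lysed 24 h later (A431 also sampled over time) in ice-cold HEPES pH 7.5 buffer with phosphatase/protease inhibitors and 0.5% Triton X-100. 50 µg protein per lane on 10% SDS–PAGE, transferred to nitrocellulose, blocked in 5% milk/TBS-T. Probed overnight at 4 °C with anti-pAkt (Ser473; 1:1000) and β-actin loading control; HRP secondary, ECL detection. Untreated cells as control.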

[18] = system: HeLa; test: Cytotoxic activity against human HeLa cells assessed as cell viability at 10 uM after 24 hrs by trypan blue exclusion method; type: functional; details: read-out: Activity; how it was run: as §2
[19] = system: MCF7; test: Cytotoxic activity against human MCF7 cells assessed as cell viability at 10 uM after 24 hrs by trypan blue exclusion method; type: functional; details: MCF7, 24 h, read-out: Activity; how it was run: as §2
[20] = Inhibition of PI3K/Akt signalling pathway in human A431 cells at cytotoxic IC50 after 2 to 24 hrs by immunoblot; type: cell-based; details: A-431, TDE = time-dependent effect; how it was run: as §3
[21] = Inhibition of PI3K/Akt signalling pathway in human HeLa cells at cytotoxic IC50 after 24 hrs by immunoblot; type: cell-based; how it was run: as §3
[22] = Inhibition of PI3K/Akt signalling pathway in human LNCAP cells at cytotoxic IC50 after 24 hrs by immunoblot; type: cell-based; how it was run: as §3
[23] = Inhibition of PI3K/Akt signalling pathway in human MCF7 cells at cytotoxic IC50 after 24 hrs by immunoblot; type: cell-based; how it was run: as §3

SMILES	IC50 [1] [µM]	IC50 [2] [µM]	IC50 [3] [µM]	IC50 [4] [µM]	IC50 [5] [µM]	IC50 [6] [µM]	IC50 [7] [µM]	IC50 [8] [µM]	IC50 [9] [µM]	IC50 [10] [µM]	IC50 [11] [µM]	IC50 [12] [µM]	IC50 [13] [µM]	IC50 [14] [µM]	viability at 5 µM [15] [%]	viability at 10 µM [16] [%]	inhibition [17]	viability at 10 µM [18] [%]	viability at 10 µM [19] [%]	further results
C[C@]12CC[C@H]3[C@@H](CC=C4C[C@@H](O)CC[C@@]43C)[C@@H]1CC[C@@H]2C(=O)C#Cc1cccc(F)c1	9.48	> 50	28.4	> 50	14.7	6.44	> 50	28.6	> 50	14.7	> 50	24.9	21.4	45.3						
Cc1cc(C#CC(=O)[C@H]2CC[C@H]3[C@@H]4CC=C5C[C@@H](O)CC[C@]5(C)[C@H]4CC[C@]23C)ccc1F	38.4	> 50	17.6	40.1	> 50	> 50	> 50	26.7	> 50	11.3	> 50	28.2	> 50	> 50						
C[C@]12CC[C@H]3[C@@H](CC=C4C[C@@H](O)CC[C@@]43C)[C@@H]1CC[C@@H]2C(=O)C#Cc1cccc(C(F)(F)F)c1	17.4	2.28	31.4	29.3	26.2	8.34	16.4	26.4	45.7	18.6	> 50	20.7	25.1	0.54	0	92.1	Active	92.5	94.2	inhibition [20]: tde
COc1ccc(C#CC(=O)[C@H]2CC[C@H]3[C@@H]4CC=C5C[C@@H](O)CC[C@]5(C)[C@H]4CC[C@]23C)cc1	47.6	> 50	> 50	> 50	> 50	26.7	> 50	> 50	> 50	> 50	> 50	> 50	> 50	> 50						
Cc1cc(C)c(C#CC(=O)[C@H]2CC[C@H]3[C@@H]4CC=C5C[C@@H](O)CC[C@]5(C)[C@H]4CC[C@]23C)cc1C	46.2	39.3	39	> 50	> 50	32.4	48.6	> 50	> 50	7.78	> 50	> 50	> 50	12.5						
C[C@]12CC[C@H]3[C@@H](CC=C4C[C@@H](O)CC[C@@]43C)[C@@H]1CC[C@@H]2C(=O)C#Cc1ccccc1C(F)(F)F	5.44	4.21	13.5	15.8	7.9	3.85	12.6	9.87	38.4	4.42	24.6	6.3	13.8	1.78	0	0	Active	70.8	18.9	inhibition [21]: Active; inhibition [22]: Active; inhibition [23]: Active
COc1ccc(C#CC(=O)[C@H]2CC[C@H]3[C@@H]4CC=C5C[C@@H](O)CC[C@]5(C)[C@H]4CC[C@]23C)c(C)c1	30.8	44.1	44.1	44.3	41.7	23.6	45.7	22.7	> 50	18.8	48.4	30.5	> 50	13.7						
C#Cc1cccc(C#CC(=O)[C@H]2CC[C@H]3[C@@H]4CC=C5C[C@@H](O)CC[C@]5(C)[C@H]4CC[C@]23C)c1	16.9	4.85	11.2	> 50	19.1	> 50	17.9	> 50	42.6	5.15	> 50	20.2	> 50	1.52	0	90.3	Active	93.2	0	inhibition [23]: Active
C[C@]12CC[C@H]3[C@@H](CC=C4C[C@@H](O)CC[C@@]43C)[C@@H]1CC[C@@H]2C(=O)C#Cc1ccc(F)cc1	10.8	7.16	> 50	> 50	12.4	43.7	> 50	44.7	> 50	> 50	> 50	40.6	> 50	2.18	28.6	25.6	Active	98.4	90.4	
C[C@]12CC[C@H](O)CC1=CC[C@@H]1[C@@H]2CC[C@]2(C)C(=O)CC[C@@H]12 [PRASTERONE]	> 50	> 50	> 50	47.8	> 50	> 50	> 50	> 50	> 50	> 50	> 50	47.8	> 50	> 50						
